The text below walks through data of PMC12475083 (Scientific Reports, 2025).

Molecules are shown by their SMILES.

The target in the first test is T1, drHDAC10 (Danio rerio, UniProt F1QCV2).
T1 sequence (F1QCV2 1-675): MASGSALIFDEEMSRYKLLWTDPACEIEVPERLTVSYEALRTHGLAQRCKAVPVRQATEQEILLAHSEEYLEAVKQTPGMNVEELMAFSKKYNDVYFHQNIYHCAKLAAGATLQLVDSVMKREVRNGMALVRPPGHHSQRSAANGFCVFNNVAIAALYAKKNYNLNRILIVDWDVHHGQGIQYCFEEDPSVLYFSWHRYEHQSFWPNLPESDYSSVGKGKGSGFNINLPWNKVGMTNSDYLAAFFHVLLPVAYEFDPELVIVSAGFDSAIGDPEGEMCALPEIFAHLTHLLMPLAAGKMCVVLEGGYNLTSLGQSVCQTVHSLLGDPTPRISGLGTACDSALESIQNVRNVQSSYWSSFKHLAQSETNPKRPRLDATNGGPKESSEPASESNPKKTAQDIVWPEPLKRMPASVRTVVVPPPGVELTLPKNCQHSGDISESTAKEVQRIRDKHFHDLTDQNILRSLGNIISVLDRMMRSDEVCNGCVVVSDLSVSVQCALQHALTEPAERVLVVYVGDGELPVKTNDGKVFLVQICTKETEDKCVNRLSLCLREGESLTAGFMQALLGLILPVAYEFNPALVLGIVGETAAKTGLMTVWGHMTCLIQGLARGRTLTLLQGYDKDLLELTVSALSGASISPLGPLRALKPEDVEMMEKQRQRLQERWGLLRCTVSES
Nature of the test: Enzymatic in vitro HDAC10 inhibition assay.
Settings: not given
The format is biochemical, zebrafish. In short, it runs like this: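 Recombinant wild-type drHDAC10 (5 nM final) was preincubated 5 min with test compound at various concentrations in 20 mM HEPES pH 7.4 with 0.5 mg/mL BSA. The reaction was started with 50 µM Ac-spermidine-AMC and incubated 25 min at 25 °C. A stop solution containing 16 mM NDA derivatized the released primary amine. Fluorescence was read at λex 330 nm and λem 390 nm.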
Broadly, the IC50 is the midpoint of a concentration-inhibition curve. `CN1CCc2c(c3ccccc3n2Cc2ccc(C(=O)NO)cc2)C1` [Tubastatin A, reference compound] showed an IC50 of 50 ± 3 nM.

The test system of a further test is Vero kidney cells. Nature of the test: Cytotoxicity, WST-8 cell viability, non-cancer kidney cells. The test is classed as cell-based. The settings on record: Chlorocebus sabaeus, Vero, 48 h, read-out: Kidney cells IC50 Vero. In outline: (§1)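 Cells were seeded at 10,000 cells/well and grown for 24 h. Test compounds were dissolved in DMSO, diluted in medium and added at 80, 40, 20 and 10 µM. Cells were then incubated for 48 h. Viability was read with WST-8 plus 1-methoxy PMS as formazan absorbance at 450 nm. Controls were doxorubicin (positive) and 0.25% DMSO (vehicle). IC50 came from concentration-response curves, mean ± SD (n = 3).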
Background: Tetrazolium dyes change colour on reduction, which living cells bring about.
On to `COc1cccc2c1C(=O)c1c(O)c3c(c(O)c1C2=O)C[C@@](O)(C(=O)CO)C[C@@H]3O[C@H]1C[C@H](N)[C@H](O)[C@H](C)O1` [Doxorubicin, reference compound], for which the IC50 is above 11000 nM.

For another test, the system named is BT-549 (breast carcinoma). Nature of the test: Cytotoxicity, WST-8 cell viability. The format is cell-based, human. As to conditions: Homo sapiens, BT-549, 48 h, read-out: Cancer cell lines IC50 BT-549. In outline:
as §1
Turning to `COc1cccc2c1C(=O)c1c(O)c3c(c(O)c1C2=O)C[C@@](O)(C(=O)CO)C[C@@H]3O[C@H]1C[C@H](N)[C@H](O)[C@H](C)O1` [Doxorubicin, reference compound], the IC50 worked out at 3440 nM.

For the next test, the system named is SK-OV-3 (ovarian carcinoma). Nature of the test: Cytotoxicity, WST-8 cell viability. As to conditions: Homo sapiens, SK-OV-3, 48 h, read-out: Cancer cell lines IC50 SK-OV-3. The format is cell-based, human. In short, it runs like this: as §1
Consider `COc1cccc2c1C(=O)c1c(O)c3c(c(O)c1C2=O)C[C@@](O)(C(=O)CO)C[C@@H]3O[C@H]1C[C@H](N)[C@H](O)[C@H](C)O1` [Doxorubicin, reference compound], for which the IC50 came out at 2010 nM.

Another test addresses T2, hHDAC8 (Homo sapiens, UniProt Q9BY41).
T2 sequence (Q9BY41 1-377): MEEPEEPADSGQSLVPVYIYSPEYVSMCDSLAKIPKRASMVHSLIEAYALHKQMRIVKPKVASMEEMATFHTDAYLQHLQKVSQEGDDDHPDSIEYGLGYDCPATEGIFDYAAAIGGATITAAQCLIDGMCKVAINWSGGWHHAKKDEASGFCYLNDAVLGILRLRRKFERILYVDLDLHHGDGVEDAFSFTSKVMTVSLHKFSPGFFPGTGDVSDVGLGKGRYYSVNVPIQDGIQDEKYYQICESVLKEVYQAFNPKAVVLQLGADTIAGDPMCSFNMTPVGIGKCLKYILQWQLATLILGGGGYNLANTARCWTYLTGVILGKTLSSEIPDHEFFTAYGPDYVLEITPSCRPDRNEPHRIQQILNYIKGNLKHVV
Nature of the test: biochemical. The test is classed as biochemical. The settings on record: inhibitor at 1 µM.
Turning to `CN1CCc2c(c3ccccc3n2Cc2ccc(C(=O)NO)cc2)C1` [Tubastatin A, reference compound], the “hHDAC8 % @1 µM” value was 46.4%.

The test is the same for the next values; noted with them: inhibitor at 10 µM.
Consider `CN1CCc2c(c3ccccc3n2Cc2ccc(C(=O)NO)cc2)C1` [Tubastatin A, reference compound], for which the “hHDAC8 % @10 µM” value worked out at 84%.

The target in a further test is hHDAC1 (Homo sapiens, UniProt Q13547). Nature of the test: biochemical. The test is classed as biochemical. The settings on record: inhibitor at 1 µM.
hHDAC1, sequence (Q13547 whole entry): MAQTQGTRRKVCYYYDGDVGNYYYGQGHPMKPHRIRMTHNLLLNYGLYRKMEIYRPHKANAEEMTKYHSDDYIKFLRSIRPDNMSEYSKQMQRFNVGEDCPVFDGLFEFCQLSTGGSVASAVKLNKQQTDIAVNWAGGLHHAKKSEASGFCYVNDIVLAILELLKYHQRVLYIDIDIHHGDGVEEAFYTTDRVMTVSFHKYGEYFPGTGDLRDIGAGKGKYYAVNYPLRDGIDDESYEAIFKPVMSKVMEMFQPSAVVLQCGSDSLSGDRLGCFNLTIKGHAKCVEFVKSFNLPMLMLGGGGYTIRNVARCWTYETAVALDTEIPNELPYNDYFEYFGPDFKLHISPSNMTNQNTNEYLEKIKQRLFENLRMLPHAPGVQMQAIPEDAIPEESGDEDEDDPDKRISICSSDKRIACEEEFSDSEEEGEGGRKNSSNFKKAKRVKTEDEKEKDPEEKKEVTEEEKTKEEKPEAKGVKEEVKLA
On to `CN1CCc2c(c3ccccc3n2Cc2ccc(C(=O)NO)cc2)C1` [Tubastatin A, reference compound], for which the “hHDAC1 % @1 µM” value was determined as 7.6%.

Staying with this test, now noted: inhibitor at 10 µM.
For `CN1CCc2c(c3ccccc3n2Cc2ccc(C(=O)NO)cc2)C1` [Tubastatin A, reference compound], the “hHDAC1 % @10 µM” value is reported as 29.9%.

A further test has as its system SK-MEL (melanoma). Nature of the test: Cytotoxicity, WST-8 cell viability. The settings on record: Homo sapiens, 48 h, read-out: Cancer cell lines IC50 SK-MEL. The test is classed as cell-based, human. In outline:
as §1
Take `COc1cccc2c1C(=O)c1c(O)c3c(c(O)c1C2=O)C[C@@](O)(C(=O)CO)C[C@@H]3O[C@H]1C[C@H](N)[C@H](O)[C@H](C)O1` [Doxorubicin, reference compound]: the IC50 worked out at 2520 nM.

The next test has as its system KB (epidermal carcinoma). Nature of the test: Cytotoxicity, WST-8 cell viability. The test is classed as cell-based, human. The settings on record: Homo sapiens, 48 h, read-out: Cancer cell lines IC50 KB. In outline:
as §1
Consider `COc1cccc2c1C(=O)c1c(O)c3c(c(O)c1C2=O)C[C@@](O)(C(=O)CO)C[C@@H]3O[C@H]1C[C@H](N)[C@H](O)[C@H](C)O1` [Doxorubicin, reference compound], for which the IC50 is 2300 nM.
